Measured values from different studies.
Compare with care: the assays were run in different laboratories.
Target: Tyrosine-protein kinase Mer (MERTK, Homo sapiens, UniProt Q12866)
Sequence (Q12866 21-999, as in one of the studies): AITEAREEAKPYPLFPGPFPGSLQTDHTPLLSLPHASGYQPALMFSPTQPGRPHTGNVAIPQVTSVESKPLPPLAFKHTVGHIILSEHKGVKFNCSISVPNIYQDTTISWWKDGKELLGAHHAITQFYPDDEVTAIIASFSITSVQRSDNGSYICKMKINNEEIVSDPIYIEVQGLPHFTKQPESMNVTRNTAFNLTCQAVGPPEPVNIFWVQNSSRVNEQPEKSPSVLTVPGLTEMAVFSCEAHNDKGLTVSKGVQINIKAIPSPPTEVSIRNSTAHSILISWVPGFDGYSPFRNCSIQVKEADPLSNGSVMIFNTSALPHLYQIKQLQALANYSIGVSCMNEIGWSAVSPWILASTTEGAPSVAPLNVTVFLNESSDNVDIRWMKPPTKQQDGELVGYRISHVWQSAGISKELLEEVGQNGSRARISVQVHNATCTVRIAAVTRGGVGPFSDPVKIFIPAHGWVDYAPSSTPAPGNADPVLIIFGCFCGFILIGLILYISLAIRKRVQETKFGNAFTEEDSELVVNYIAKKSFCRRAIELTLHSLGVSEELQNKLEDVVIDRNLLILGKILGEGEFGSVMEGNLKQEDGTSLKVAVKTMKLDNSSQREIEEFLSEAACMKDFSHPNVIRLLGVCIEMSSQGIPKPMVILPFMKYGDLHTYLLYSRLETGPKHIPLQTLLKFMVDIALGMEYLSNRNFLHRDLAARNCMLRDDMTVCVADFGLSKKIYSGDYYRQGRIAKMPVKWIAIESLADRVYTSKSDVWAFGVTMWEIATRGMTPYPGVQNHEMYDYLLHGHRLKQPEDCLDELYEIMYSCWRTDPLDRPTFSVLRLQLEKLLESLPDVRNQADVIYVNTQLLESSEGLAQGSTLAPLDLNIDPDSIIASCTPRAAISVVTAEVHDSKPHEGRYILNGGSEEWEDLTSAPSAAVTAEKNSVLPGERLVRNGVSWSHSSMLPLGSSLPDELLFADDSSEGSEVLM

SMILES	assay	conditions	endpoint	value
CCCCN(CCCC)C(=O)CN1C[C@@H](c2cc(OC)c3c(c2)OCO3)[C@H](C(=O)O)[C@H]1CC(C)(C)CCC	cell-free assay, competition with immobilised ligand	1 µM	remaining binding	100%
Cn1c2c(c3ccc(Cl)c(Cl)c31)C(C#N)C(C)(C)NC2=O (stereo not drawn)	thermal stability, DSF	10 µM	ΔTm	-0.9 °C
O=C(Nc1ccc(Oc2ccc(F)cc2)cc1)N1CCc2ncccc2[C@H]1c1ccc(F)cc1	cell-free assay, competition with immobilised ligand	1 µM	remaining binding	96%
CCN(CC)CCNC(=O)c1c(C)[nH]c(/C=C2\C(=O)Nc3ccc(F)cc32)c1C	enzyme activity, inhibitor	0.3 µM	inhibition	94%
CN(C)C(=O)Cn1cc(-c2nc([C@@](C)(c3ccc(-c4cnc(N)nc4)cc3)C3CC3)no2)cn1	cell-free assay, competition with immobilised ligand	1 µM	remaining binding	100%
COc1cc2c(N3CCN(C(=O)Nc4ccc(OC(C)C)cc4)CC3)ncnc2cc1OCCCN1CCCCC1	cell-free assay	0.5 µM	remaining signal	106%
Cn1c2c(Cl)c(Cl)ccc2c2cn[nH]c(=O)c21	thermal stability, DSF	10 µM	ΔTm	-0.5 °C
CCCS(=O)(=O)Nc1ccc(F)c(C(=O)c2c[nH]c3ncc(-c4ccc(Cl)cc4)cc23)c1F	enzyme activity, inhibitor	1 µM	inhibition	< 10%
Cc1ccc(NC(=O)c2ccc(C)c(C(F)(F)F)c2)cc1C#Cc1nn(C2CCC(O)CC2)c2ncnc(N)c12 (stereo not drawn)	cell-free assay	10 µM	remaining signal	0%
Cc1ccc(Nc2nccc(N(C)c3ccc4c(C)n(C)nc4c3)n2)cc1S(N)(=O)=O	enzyme activity, inhibitor	10 µM	inhibition	87%
COc1cc2nccc(Oc3ccc(NC(=O)c4c5n(n(-c6ccc(F)cc6)c4=O)CCCC5)cc3)c2cc1OC	enzyme activity, inhibitor	0.1 µM	inhibition	100%
O=C(Nc1cnn(-c2csc(C(=O)NC3COC3)c2)c1)Nc1ccccc1Cl	enzyme activity, inhibitor	5 µM	remaining activity	92.7%
Cn1nc(C(F)(F)F)cc1-c1cnc(N2CCc3cc(S(=O)(=O)Nc4c(F)cc(Cl)cc4F)cc(N4CCCC4=O)c32)nc1	cell-free assay, competition with immobilised ligand	1 µM	remaining binding	100%
CN1CCC2(CC1)NC(=O)c1c(c3ccc(Cl)c(Cl)c3n1C)C2C#N (racemic)	thermal stability, DSF	10 µM	ΔTm	-0.4 °C
CC(C)CC(=O)N1CCc2nc(-c3ccc(Br)cc3)nc(N(C)Cc3ccccc3)c2C1	cell-free assay, competition with immobilised ligand	0.1 µM	remaining binding	100%
CC(C)(C)c1nc2c(s1)c1nc(N)ncc1c1ccc(NS(=O)(=O)c3c(F)cccc3F)c(F)c12	enzyme activity, inhibitor, radiometric	1 µM	remaining activity	124%
COc1cc2ncnc(Nc3ccc(Oc4ccccc4)cc3C)c2cc1OC	enzyme activity, inhibitor	1 µM	inhibition	87%
CNCc1ccccc1-c1csc([C@H](C)Nc2nc(C)nc3cc(OC)c(OC)cc23)c1	cell-free assay, competition with immobilised ligand	1 µM	remaining binding	72%
Cc1cc(NC(=O)c2cccc3cc(-c4cccc5[nH]nc(N)c45)ccc23)ccc1F	enzyme activity, inhibitor	0.1 µM	activity vs control	96%
Cn1c2c(Cl)c(Cl)ccc2c2cc(N)[nH]c(=O)c21	thermal stability, DSF	10 µM	ΔTm	0.1 °C
O=c1cc(-c2cccc3c2Sc2ccccc2S3)oc(N2CCOCC2)c1	enzyme activity, inhibitor	0.5 µM	remaining activity	97%
